Experimental data reported in ChEMBL document CHEMBL5385911, “Exploring the Dispersion and Electrostatic Components in Arene-Arene Interactions between Ligands and G4 DNA to Develop G4-Ligands” (J Med Chem, 2024).
Converted amounts (≈) assume the structure as drawn. The source made the active and inactive calls. The calls are words filed in the database; no cut-off is given here.

Experiments:
[1] = system: Quadruplex DNA; assay: Stabilization of 5'-FAM and 3'-TAMRA labelled c-Myc G4-quadruplex Pu24T DNA (unknown origin) assessed as increase in thermal stability of DNA structure at 5 to 40 equiv. by FRET melting assay; conditions: dose 5-40 equiv
[2] = system: Quadruplex DNA; assay: Stabilization of fluorescently labelled c-Myc G4-quadruplex Pu22 DNA (unknown origin) assessed as increase in thermal stability of DNA structure at 40 equiv. by FRET melting assay; assay type: nucleic-acid assay
In short: (§1)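 Pu22 (FAM/TAMRA, 0.2 μM), folded in 10 mM lithium cacodylate pH 7.4, 2 mM KCl, 98 mM LiCl. Ligand at 5, 10, 25 or 40 equivalents. Heated 10–95 °C; donor emission at 516 nm (excitation 492 nm) normalized. Tm taken at 0.5 normalized emission; ΔTm is Tm with ligand minus Tm without ligand. Duplicate wells.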

[3] = Solubility of the compound at pH 7.4; assay type: physicochemical; conditions: buffer
[4] = Stabilization of double stranded PEPu24T mut DNA (unknown origin) assessed as inhibition of Taq DNA polymerase activity by measuring reduction in full length DNA product at 6 uM pretreated for 10 mins followed by incubation with dNTPs for 15 mins by PAGE analysis; conditions: time 25.0 min
In short: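 Non-G4 control template: TET-labelled 25 nt primer (1 μM final) annealed to mutated PEPu24T mut (1.25 μM final) in 100 mM KCl. 40 nM template, Taq buffer pH 8.8, 25 mM MgCl2, 0.05 U Taq. Compound on ice 10 min, then 100 μM dNTPs at 37 °C 15 min. Denaturing PAGE; full-length product as % of no-compound sample.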

[5] = system: Quadruplex DNA; assay: Stabilization of fluorescently labelled c-Myc G4-quadruplex Pu22 DNA (unknown origin) assessed as increase in thermal stability of DNA structure at 5 to 40 equiv. by FRET melting assay; assay type: nucleic-acid assay; conditions: dose 5-40 equiv
In short: as §1

[6] = system: Quadruplex DNA; assay: Stabilization of G4-quadruplex PEPu24T DNA (unknown origin) assessed as inhibition of Taq DNA polymerase activity by measuring reduction in full length DNA product at 0.048 to 6 uM pretreated for 10 mins followed by incubation with dNTPs for 15 mins by PAGE analysis; assay type: nucleic-acid assay; conditions: dose 0.048-6 µM, time 25.0 min
In short: (§2)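 Template made by annealing TET-labelled 25 nt primer (1 μM final) to PEPu24T (1.25 μM final) in 100 mM KCl. Reaction: 40 nM template, Taq buffer pH 8.8 with 50 mM KCl, 25 mM MgCl2, 0.05 U Taq. Compound preincubated on ice 10 min; dNTPs (100 μM) added, 37 °C 15 min. Denaturing 12% urea/formamide PAGE; full-length product expressed as % of no-compound sample; SD of ≥2 independent experiments.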

[7] = system: Quadruplex DNA; assay: Stabilization of G4-quadruplex PEPu24T DNA (unknown origin) assessed as inhibition of Taq DNA polymerase activity by measuring full length DNA product at 0.24 uM pretreated for 10 mins followed by incubation with dNTPs for 15 mins by PAGE analysis; assay type: nucleic-acid assay; design: scale not given: the % may be the effect or the level left; conditions: time 25.0 min
In short: as §2

| Compound | Activity [1] | Activity [2] | solubility [3] | Activity [4] | Activity [5] | Activity [6] | Activity [7] |
| --- | --- | --- | --- | --- | --- | --- | --- |
| Cc1cc(NCCCN(C)C)nc(Nc2nc(C)c3cc(Cl)ccc3n2)n1 | Active | Active | 858 µM (≈ 331 µg/mL) | inactive |  |  |  |
| Cc1cc(NCCCN(C)C)nc(Nc2nc3ccccc3nc2C)n1 | Active |  |  | inactive | Active | Active |  |
| Cc1cc(NCCCN(C)C)nc(Nc2nc3cc(Cl)c(Cl)cc3nc2C)n1 | Active |  |  | inactive | Active | Active |  |
| Cc1cc(C)nc(Nc2nc(C)c3ccccc3n2)n1 |  |  | 134 µM (≈ 35.6 µg/mL) | inactive |  |  |  |
| Cc1cc(NCCCN(C)C)nc(Nc2nc(C)c3ccccc3n2)n1 | Active | Active |  | inactive |  |  |  |
| COc1ccc2nc(Nc3nc(C)cc(C)n3)nc(C)c2c1 |  |  | 134 µM (≈ 39.6 µg/mL) | inactive |  |  |  |
| Cc1cc(NCCCN(C)C)nc(Nc2cnc3ccccc3n2)n1 | Active |  |  | inactive | inactive | Active |  |
| Cc1ccc2nc(Nc3nc(C)cc(NCCCN(C)C)n3)nc(C)c2c1 | Active | Active | 858 µM (≈ 314 µg/mL) | inactive |  |  | 30% |
